From ChEMBL document CHEMBL4190227, “Syntheses, toxicities and anti-inflammation of H2S-donors based on non-steroidal anti-inflammatory drugs” (Eur J Med Chem, 2017) come the findings set out here.

As a reminder, the half-life is how long it takes for the measured level to halve.

Data set [1] in a line: Toxicity in AB zebrafish embryo assessed as percentage of embryos alive at 5 to 10 uM measured at 120 hrs post fertilization by dissecting light microscopic analysis relative to DMF. It counts as organism-based, Danio rerio. The note with it: read-out: Activity. The essentials:
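Wild-type AB zebrafish embryos, collected within 1 h of lights-on and washed in E3 medium, were exposed one embryo per well in 200 μL test solution, with plates sealed against evaporation. There were 100 embryos per group, split into three replicate groups. Mortality was recorded at 24–168 hpf. DMF vehicle (1:1000) served as control. Results are mean ± SD of three replicates.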

For data set [2], the species on record is Danio rerio. Nature of the data set: Toxicity in AB zebrafish embryo assessed as increase in embryo malformation measured at 96 hrs post fertilization by stereoscopic dissecting light microscopic analysis. It counts as organism-based. The note with it: in vivo. The procedure, abridged:
(§1)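 AB embryos exposed from 4 hpf through 96 hpf to compound or DMF vehicle (1:1000); malformations scored at 96 hpf under stereoscopic dissecting microscope; 100 embryos per group in three replicates; three independent experiments, mean ± SD.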

The subject of data set [3] is Danio rerio. The experiment in a line: Toxicity in AB zebrafish embryo assessed as pericardial edema at 0.5 uM measured at 96 hrs post fertilization by stereoscopic dissecting light microscopic analysis. The format is organism-based. The note with it: in vivo. The essentials: as §1
Data set [4] is filed under the species Danio rerio. Nature of the data set: Toxicity in AB zebrafish embryo assessed as bent spine at 0.5 uM measured at 96 hrs post fertilization by stereoscopic dissecting light microscopic analysis. The format is organism-based. The note with it: in vivo. The procedure, abridged: as §1
The nature of data set [5]: Drug degradation in phosphate buffer assessed as H2S release by measuring test compound half life at 40 uM measured every 5 mins in presence of L-cysteine by UV-Vis spectrometry. It counts as physicochemical. The essentials: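 Sulfide release at 37.5 °C: donor (40 mM THF stock) added to pH 7.4 phosphate buffer with 1.0 mM L-cysteine; aliquots taken every 5 min into zinc acetate/N,N-dimethyl-1,4-phenylenediamine/FeCl3 in HCl, A670 read 15 min later; H2S quantified against Na2S standard curve (5–150 μM); release curve plotted vs time; four independent experiments.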

Data set [6] is filed under the species Danio rerio. Nature of the data set: Toxicity in AB zebrafish embryo assessed as reduction in embryonic spontaneous movement frequencies per minute up to 1 uM measured at 24 hrs post fertilization by stereoscopic dissecting light microscopic analysis. It counts as organism-based. The note with it: in vivo. The procedure, abridged: (§2)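 AB embryos exposed from 4 to 24 hpf to compound (0.5–20 μM) or DMF vehicle (1:1000); ten embryos per group chosen randomly; spontaneous movement recorded under stereoscopic dissecting microscope, frequency per min counted at 24 hpf; three independent experiments, mean ± SD.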

Data set [7] is filed under the species Danio rerio. The experiment in a line: Toxicity in AB zebrafish embryo assessed as embryonic spontaneous movement frequencies per minute at 5 uM measured at 24 hrs post fertilization by stereoscopic dissecting light microscopic analysis (reference value: 15.9 /min). The format is organism-based. The note with it: in vivo. The procedure, abridged: as §2
The species entered for data set [8] is Danio rerio. The experiment in a line: Toxicity in AB zebrafish embryo assessed as embryonic spontaneous movement frequencies per minute at 20 uM measured at 24 hrs post fertilization by stereoscopic dissecting light microscopic analysis (reference value: 15.9 /min). It counts as organism-based. The note with it: in vivo. The essentials:
as §2

Data set [9] is filed under the species Danio rerio. The experiment in a line: Toxicity in AB zebrafish embryo assessed as rate of embryo malformation at 0.5 to 20 uM measured at 96 hrs post fertilization by stereoscopic dissecting light microscopic analysis relative to DMF. The format is organism-based. The note with it: in vivo. The essentials:
as §1

In data set [10] the test system is RAW264.7. Nature of the data set: Antiinflammatory activity in mouse RAW264.7 cells assessed as increase in LPS-induced IL10 levels at 100 uM incubated for 24 hrs post LPS induction by ELISA relative to control. The format is functional. The essentials:
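LPS (1 μg/mL) for 4 h, then compound at 10, 50, 100 μM for 24 h; cells lysed in RIPA, spun 12,000×g 10 min, protein normalised by BCA to 0.1 mg/mL; target (TNF-α, HO-1, IL-10 or COX-2) quantified by sandwich ELISA kit with mouse-specific polyclonal antibodies; four independent experiments.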
A general note: In an ELISA, binding on a coated surface is turned into a signal by an enzyme label.

For data set [11], the system named is RAW264.7. The experiment in a line: Antiinflammatory activity in mouse RAW264.7 cells assessed as increase in IL10 levels at 100 uM measured after 24 hrs in absence of LPS by ELISA relative to control. The format is functional. The essentials: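 Macrophages exposed 24 h to 10, 50, 100 μM without LPS; lysates (RIPA, 12,000×g spin) normalised by BCA to 0.1 mg/mL protein; IL-10 measured by mouse-specific sandwich ELISA kit; four independent experiments, mean ± SD.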

As for `CC(C)Cc1ccc(C(C)C(=O)Oc2ccc(C(N)=S)cc2)cc1` (stereo unspecified), the survival at 120 h, up to 10 µM in data set [1] stood at 60%. Besides, the Activity entry was “Dose-dependent effect” in the data set listed under Danio rerio [2], “Toxic” in the data set on Danio rerio [3] and “Toxic” in the data set filed under Danio rerio [4].
As for `CC(=O)Nc1ccc(OC(=O)CCCCC2CCSS2)cc1` (stereo unspecified), in data set [5], the half-life at 40 µM was found to be 14.1 min. Moreover, the Activity entry is “Non-Toxic” in the data set listed under Danio rerio [6], 14.1 min⁻¹ in the data set filed under Danio rerio [7], 12.2 min⁻¹ in the data set listed under Danio rerio [8] and 3% in the data set filed under Danio rerio [9]. Moreover, the “fold change (FC)” value in the data set with RAW264.7 [10] and with RAW264.7 [11] was 3 each time.
